From ChEMBL document CHEMBL4266000, “Discovery of Novel 4-Arylisochromenes as Anticancer Agents Inhibiting Tubulin Polymerization” (ACS Med Chem Lett, 2018)
Blank lines part the entries; values can stand above or below the compound they belong to. Active and inactive are the calls of the source. No cut-off for these calls is given here.

Tests used:
[1] = tested on: KB; test: Antiproliferative activity against human KB cells after 72 hrs by MTT assay; assay type: functional, cell-based
Method in brief: (§1)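 MTT viability read-out after 72 h continuous exposure to test compounds. Performed in triplicate and reported as IC50, means ± SD, n = 3.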

[2] = tested on: HepG2; test: Antiproliferative activity against human HepG2 cells after 72 hrs by MTT assay; assay type: functional, cell-based; details: HepG2, 72 h; method in brief: as §1
[3] = tested on: MDA-MB-231; test: Antiproliferative activity against human MDA-MB-231 cells after 72 hrs by MTT assay; assay type: functional, cell-based; details: MDA-MB-231, 72 h; method in brief: as §1
[4] = tested on: HCT-8; test: Antiproliferative activity against human HCT8 cells after 72 hrs by MTT assay; assay type: functional, cell-based; details: HCT-8, 72 h; method in brief: as §1
[5] = tested on: H22; test: Antiproliferative activity against […] cells after 72 hrs by MTT assay; assay type: functional, cell-based; details: Mus musculus, H22, 72 h; method in brief: as §1
[6] = tested on: K562; test: Antiproliferative activity against human K562 cells after 72 hrs by MTT assay; assay type: functional, cell-based; details: K562, 72 h; method in brief: as §1
[7] = Inhibition of porcine brain tubulin polymerization after 30 mins by spectrophotometric method; parameters: species or system Sus scrofa
[8] = tested on: L02; test: Cytotoxicity against human LO2 cells after 72 hrs by MTT assay; assay type: cell-based; details: L02, 72 h; method in brief: as §1
[9] = species on record: Sus scrofa; test: Inhibition of [3H]colchicine binding to biotinylated porcine tubulin at 1 uM after 2 hrs by scintillation proximity assay
[10] = species on record: Sus scrofa; test: Inhibition of [3H]colchicine binding to biotinylated porcine tubulin at 5 uM after 2 hrs by scintillation proximity assay
[11] = tested on: HUVEC; test: Antimigratory activity in HUVEC after 24 hrs by wound healing based phase contrast microscopy; assay type: functional, cell-based; details: Homo sapiens
Method in brief: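 Confluent HUVEC monolayer scraped to make a wound. Cells exposed to test agent and migration into the scraped area followed over 24 h.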

[12] = tested on: H22; test: Antitumor activity against […] cells xenografted in ICR mouse assessed as reduction in tumor weight at 30 mg/kg, iv qd for 21 consecutive days; assay type: functional; parameters: scale not given: the % may be the effect or the level left
Method in brief: (§2)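 H22 cells inoculated subcutaneously into the right flank of mice. Dosing i.v. at 15 or 30 mg/kg per day, or paclitaxel 8 mg/kg every 2 days, for 21 days. Tumor size and body weight recorded every 2 days. Tumor weight compared with vehicle at day 21.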

[13] = tested on: H22; test: Antitumor activity against […] cells xenografted in ICR mouse assessed as reduction in tumor weight at 15 mg/kg, iv qd for 21 consecutive days; assay type: functional; parameters: scale not given: the % may be the effect or the level left; method in brief: as §2
[14] = tested on: K562; test: Induction of apoptosis in human K562 cells assessed as late apoptotic cells at 10 nM after 48 hrs by Annexin V-APC/7-AAD staining based flow cytometry (reference value: 5.7%); assay type: functional
[15] = tested on: K562; test: Induction of apoptosis in human K562 cells assessed as early apoptotic cells at 5 nM after 48 hrs by Annexin V-APC/7-AAD staining based flow cytometry (reference value: 5.7%); assay type: functional
[16] = tested on: Mus musculus; test: Toxicity in ICR mouse xenografted with […] cells assessed as decrease in body weight up to 30 mg/kg, iv qd for 21 consecutive days measured every 2 days; assay type: organism-based; details: in vivo, 48 h; method in brief: as §2
[17] = tested on: K562; test: Induction of microtubule network disruption in human K562 cells after 24 hrs by DAPI staining based immunofluorescence assay; assay type: functional, cell-based
Method in brief: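 K562 cells exposed at 5, 10 or 20 nM for 24 h. Microtubule network visualized by immunofluorescence against untreated cells.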

[18] = tested on: HUVEC; test: Antivascular activity against HUVEC assessed as reduction in capillary like tube formation up to 20 nM after 6 hrs by inverted microscopic based matrigel method; assay type: functional, cell-based; details: Homo sapiens
Method in brief: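 HUVECs seeded on matrigel to form capillary-like tubules, then exposed to 0, 5, 10 or 20 nM for 6 h. Disruption of tube networks scored.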

[19] = tested on: K562; test: Induction of mitochondrial membrane depolarization in human K562 cells at 5 nM after 48 hrs by JC-1 probe based flow cytometry (reference value: 0.6%); assay type: functional
Method in brief: (§3)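 K562 cells treated at 0, 5, 10 or 20 nM for 48 h. Mitochondrial membrane potential measured with JC-1 probe and the percentage of cells with collapsed potential recorded.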

[20] = tested on: K562; test: Induction of apoptosis in human K562 cells after 48 hrs by Annexin V-APC/7-AAD staining based flow cytometry; assay type: functional, cell-based
[21] = tested on: K562; test: Induction of apoptosis in human K562 cells assessed as early apoptotic cells at 20 nM after 48 hrs by Annexin V-APC/7-AAD staining based flow cytometry (reference value: 5.7%); assay type: functional
[22] = tested on: K562; test: Induction of apoptosis in human K562 cells assessed as late apoptotic cells at 5 nM after 48 hrs by Annexin V-APC/7-AAD staining based flow cytometry (reference value: 5.7%); assay type: functional
[23] = tested on: K562; test: Induction of mitochondrial membrane depolarization in human K562 cells at 20 nM after 48 hrs by JC-1 probe based flow cytometry (reference value: 0.6%); assay type: functional; method in brief: as §3
[24] = tested on: K562; test: Cell cycle arrest in human K562 cells assessed as accumulation at G2/M phase at 20 nM after 48 hrs by propidium iodide staining based flow cytometry; assay type: functional
Method in brief: (§4)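 K562 cells treated at 5, 10 or 20 nM for 48 h. Stained with propidium iodide and DNA content analysed for the fraction in G2/M.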

[25] = tested on: K562; test: Induction of apoptosis in human K562 cells assessed as late apoptotic cells at 20 nM after 48 hrs by Annexin V-APC/7-AAD staining based flow cytometry (reference value: 5.7%); assay type: functional
[26] = tested on: K562; test: Cell cycle arrest in human K562 cells assessed as accumulation at G2/M phase at 10 nM after 48 hrs by propidium iodide staining based flow cytometry; assay type: functional; method in brief: as §4
[27] = tested on: K562; test: Induction of apoptosis in human K562 cells assessed as early apoptotic cells at 10 nM after 48 hrs by Annexin V-APC/7-AAD staining based flow cytometry (reference value: 5.7%); assay type: functional
[28] = tested on: K562; test: Induction of mitochondrial membrane depolarization in human K562 cells at 10 nM after 48 hrs by JC-1 probe based flow cytometry (reference value: 0.6%); assay type: functional; method in brief: as §3
[29] = tested on: K562; test: Cell cycle arrest in human K562 cells assessed as accumulation at G2/M phase at 5 nM after 48 hrs by propidium iodide staining based flow cytometry; assay type: functional; method in brief: as §4
[30] = tested on: H22; test: Antitumor activity against […] cells xenografted in ICR mouse assessed as reduction in tumor weight at 8 mg/kg, iv per 2 days for 21 consecutive days; assay type: functional; parameters: scale not given: the % may be the effect or the level left; method in brief: as §2
[31] = tested on: Mus musculus; test: Toxicity in ICR mouse xenografted with […] cells assessed as decrease in body weight at 8 mg/kg, iv per 2 days for 21 consecutive days measured every 2 days; assay type: organism-based; details: in vivo, 48 h; method in brief: as §2

SMILES: COc1ccc2c(c1O)COC=C2c1cc(OC)c(OC)c(OC)c1
IC50 [1]: 16 nM
IC50 [2]: 26 nM
IC50 [3]: 28 nM
IC50 [4]: 25 nM
IC50 [5]: 10 nM
IC50 [6]: 19 nM
IC50 [7]: 4200 nM
IC50 [8]: 138 nM

SMILES: COc1ccc2c(c1O)COC[C@@H]2c1cc(OC)c(OC)c(OC)c1
IC50 [1]: 12 nM
IC50 [3]: 11 nM
inhibition [9]: 79.4%
inhibition [10]: 92.6%
IC50 [4]: 12 nM
IC50 [5]: 8 nM
IC50 [6]: 8 nM
IC50 [7]: 2500 nM
IC50 [8]: 58 nM

SMILES: COc1cc2c(cc1O)C(c1cc(OC)c(OC)c(OC)c1)=COC2
IC50 [2]: > 10000 nM

SMILES: COc1ccc(/C=C\c2cc(OC)c(OC)c(OC)c2)cc1O [COMBRETASTATIN A4]
IC50 [1]: 12 nM
Activity [12]: 55.3%
IC50 [3]: 15 nM
Activity [13]: 44.8%
IC50 [4]: 15 nM
IC50 [5]: 8 nM
IC50 [6]: 15 nM
IC50 [7]: 2500 nM
IC50 [8]: 95 nM

SMILES: CC(=O)O[C@H]1C(=O)[C@@]2(C)[C@H]([C@H](OC(=O)c3ccccc3)[C@]3(O)C[C@H](OC(=O)[C@H](O)[C@@H](NC(=O)c4ccccc4)c4ccccc4)C(C)=C1C3(C)C)[C@]1(OC(C)=O)CO[C@@H]1C[C@@H]2O [PACLITAXEL]
Activity [30]: 72.1%
Activity [31]: Toxic

Continued, in another order:

IC50 [1]: 25100 nM
IC50 [2]: 23700 nM
IC50 [3]: 30200 nM
IC50 [4]: 35200 nM
IC50 [6]: 20500 nM
IC50 [7]: 10600 nM
SMILES: COc1ccc2c(c1O)COC(C)C2=O (centres undefined)
IC50 [5]: 18200 nM
IC50 [8]: 22200 nM

IC50 [2]: > 10000 nM
SMILES: COc1cc2c(cc1O)C(c1cc(OC)c(OC)c(OC)c1)COC2 (centres undefined)

IC50 [1]: 870 nM
IC50 [3]: 900 nM
IC50 [4]: 940 nM
IC50 [6]: 460 nM
IC50 [7]: 4300 nM
SMILES: COc1ccc2c(c1O)COC[C@H]2c1cc(OC)c(OC)c(OC)c1
IC50 [5]: 800 nM
IC50 [8]: 900 nM

IC50 [1]: 25 nM
IC50 [2]: 15 nM
IC50 [3]: 22 nM
inhibition [9]: 76.4%
inhibition [10]: 89.6%
IC50 [4]: 30 nM
IC50 [6]: 10 nM
IC50 [7]: 3100 nM
SMILES: COc1ccc2c(c1O)COCC2c1cc(OC)c(OC)c(OC)c1 (racemic)
Activity [11]: Dose-dependent effect
Activity [12]: 62.3%
Activity [13]: 46.5%
Activity [14]: 29%
Activity [15]: 13.7%
Activity [16]: Non-Toxic
Activity [17]: Dose-dependent effect
Activity [18]: Active
Activity [19]: 12.7%
IC50 [5]: 11 nM
Activity [20]: Dose-dependent effect
Activity [21]: 54.1%
Activity [22]: 13.7%
Activity [23]: 55.1%
Activity [24]: 22.4%
Activity [25]: 54.1%
Activity [26]: 19.5%
Activity [27]: 29%
IC50 [8]: 95 nM
Activity [28]: 26.7%
Activity [29]: 17.5%
